Source: the M2OR odorant receptor database

Target: T1, UniProt Q8VGM2
T1 sequence (whole entry): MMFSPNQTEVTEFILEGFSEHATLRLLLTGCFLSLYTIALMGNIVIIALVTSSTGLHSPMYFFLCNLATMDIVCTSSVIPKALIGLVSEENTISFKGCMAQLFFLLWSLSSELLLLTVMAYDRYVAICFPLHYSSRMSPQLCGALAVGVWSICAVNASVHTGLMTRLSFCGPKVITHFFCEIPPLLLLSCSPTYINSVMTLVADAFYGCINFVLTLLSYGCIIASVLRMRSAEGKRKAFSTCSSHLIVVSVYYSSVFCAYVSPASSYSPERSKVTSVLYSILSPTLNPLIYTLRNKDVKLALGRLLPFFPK
Details: stereoisomer not certain
In short: (§1)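 Each receptor–molecule pair is labelled responsive or non-responsive (inactive) according to whether the original authors judged the measured signal statistically different from baseline. The data were taken from the main text and supplementary material of published papers and checked for typos and inconsistencies. Assay methods differed by source, with transient luciferase assays in mammalian cell lines being common.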
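Also: active if original authors judged signal statistically different from baseline.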

| SMILES | odorant receptor agonist call |
| --- | --- |
| O=c1ccc2ccccc2o1 | inactive |
| CCCCCC=O | inactive |
| CCCCCCCO | inactive |
| O=C1CCOc2ccccc21 | inactive |
| CCCCCCOC(C)=O | inactive |
| O=C(c1ccccc1)c1ccccc1 | inactive |
| CCCCCCCCC(=O)O | inactive |
| CC12CCC(CC1=O)C2(C)C (configuration not stated) | inactive |
| CCCCCCCCO | inactive |
| CCCCC(C)=O | inactive |
| CCCCCCCCCS | inactive |
| CCCCCCCCCC(=O)[O-].[H+] | inactive |
| CCCCCCO | inactive |
| CC(=O)OCc1ccccc1 | inactive |
| CCCCCCCCCO | inactive |
| CCCCCCC(C)=O | inactive |
| CCCCOC=O | inactive |
| CCCCCOC(=O)CCCCC | inactive |

Target: T2, UniProt Q8VGP6
T2 sequence (whole entry): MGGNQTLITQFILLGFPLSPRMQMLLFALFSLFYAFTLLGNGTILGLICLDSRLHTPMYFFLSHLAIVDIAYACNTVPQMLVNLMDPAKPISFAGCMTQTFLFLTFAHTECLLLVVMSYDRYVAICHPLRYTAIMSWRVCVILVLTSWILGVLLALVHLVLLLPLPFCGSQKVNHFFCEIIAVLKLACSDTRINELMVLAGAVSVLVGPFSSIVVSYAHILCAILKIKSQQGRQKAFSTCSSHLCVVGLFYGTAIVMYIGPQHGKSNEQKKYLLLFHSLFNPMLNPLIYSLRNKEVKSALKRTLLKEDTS
Details: stereoisomer not certain
In short: as §1

| SMILES | odorant receptor agonist call |
| --- | --- |
| O=c1ccc2ccccc2o1 | inactive |
| CCCCCC=O | inactive |
| CCCCCCCO | active |
| O=C1CCOc2ccccc21 | inactive |
| CCCCCCOC(C)=O | inactive |
| O=C(c1ccccc1)c1ccccc1 | inactive |
| CCCCCCCCC(=O)O | inactive |
| CC12CCC(CC1=O)C2(C)C (configuration not stated) | inactive |
| CCCCCCCCO | active |
| CCCCC(C)=O | inactive |
| CCCCCCCCCS | active |
| CCCCCCCCCC(=O)[O-].[H+] | inactive |
| CCCCCCO | inactive |
| CC(=O)OCc1ccccc1 | active |
| CCCCCCCCCO | active |
| CCCCCCC(C)=O | inactive |
| CCCCOC=O | inactive |
| CCCCCOC(=O)CCCCC | inactive |

Target: T3, UniProt Q8VGQ3
T3 sequence (whole entry): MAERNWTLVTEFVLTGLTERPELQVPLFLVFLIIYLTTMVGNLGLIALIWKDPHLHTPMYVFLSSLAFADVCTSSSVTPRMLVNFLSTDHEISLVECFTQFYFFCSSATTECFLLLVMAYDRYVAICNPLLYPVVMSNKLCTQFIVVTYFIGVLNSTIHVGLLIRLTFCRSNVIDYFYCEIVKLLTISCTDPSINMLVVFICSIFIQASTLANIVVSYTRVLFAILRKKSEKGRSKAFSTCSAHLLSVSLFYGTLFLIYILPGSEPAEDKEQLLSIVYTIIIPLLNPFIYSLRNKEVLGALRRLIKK
Details: stereoisomer not certain
In short: as §1

| SMILES | odorant receptor agonist call |
| --- | --- |
| O=c1ccc2ccccc2o1 | inactive |
| CCCCCC=O | inactive |
| CCCCCCCO | inactive |
| O=C1CCOc2ccccc21 | inactive |
| CCCCCCOC(C)=O | inactive |
| O=C(c1ccccc1)c1ccccc1 | inactive |
| CCCCCCCCC(=O)O | inactive |
| CC12CCC(CC1=O)C2(C)C (configuration not stated) | inactive |
| CCCCCCCCO | inactive |
| CCCCC(C)=O | inactive |
| CCCCCCCCCS | inactive |
| CCCCCCCCCC(=O)[O-].[H+] | inactive |
| CCCCCCO | inactive |
| CC(=O)OCc1ccccc1 | inactive |
| CCCCCCCCCO | inactive |
| CCCCCCC(C)=O | inactive |
| CCCCOC=O | inactive |
| CCCCCOC(=O)CCCCC | inactive |

Target: T4, UniProt Q8VGT4
T4 sequence (whole entry): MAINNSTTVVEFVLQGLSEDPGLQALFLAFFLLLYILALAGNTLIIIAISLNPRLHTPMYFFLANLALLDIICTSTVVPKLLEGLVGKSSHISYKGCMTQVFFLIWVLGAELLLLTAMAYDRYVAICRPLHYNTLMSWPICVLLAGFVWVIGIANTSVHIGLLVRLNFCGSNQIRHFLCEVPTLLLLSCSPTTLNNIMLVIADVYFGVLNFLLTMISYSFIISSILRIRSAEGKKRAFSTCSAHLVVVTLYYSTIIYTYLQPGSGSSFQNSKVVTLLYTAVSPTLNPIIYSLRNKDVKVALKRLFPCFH
Details: stereoisomer not certain
In short: as §1

| SMILES | odorant receptor agonist call |
| --- | --- |
| O=c1ccc2ccccc2o1 | inactive |
| CCCCCC=O | inactive |
| CCCCCCCO | inactive |
| O=C1CCOc2ccccc21 | inactive |
| CCCCCCOC(C)=O | inactive |
| O=C(c1ccccc1)c1ccccc1 | inactive |
| CCCCCCCCC(=O)O | inactive |
| CC12CCC(CC1=O)C2(C)C (configuration not stated) | active |
